Assay results: ChEMBL document CHEMBL2321751, “Optimization of chloronitrobenzamides (CNBs) as therapeutic leads for human African trypanosomiasis (HAT)” (J Med Chem, 2013)
pEC50: −log10 of the molar value. Values after ≈ are worked out from the molar mass of the structure shown.

Experiments:
[1] = tested on: Trypanosoma brucei brucei; assay: Antitrypanosomal activity against blood stream stage of Trypanosoma brucei brucei after 48 hrs by Cell Titre Glo assay; assay type: functional, organism-based
Procedure, shortened: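 Culture-adapted parasites were grown in HMI-9 with 10% heat-inactivated FBS, 10% Serum Plus and penicillin/streptomycin to 1 × 10⁶ cells/mL, then diluted to 1 × 10⁴ cells/mL. DMSO dilution series were pin-transferred and plates held 48 h at 37 °C in 5% CO2. After 30 min at room temperature, CellTiter-Glo was added and luminescence read after 8 min.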

[2] = tested on: Trypanosoma brucei gambiense; assay: Antitrypanosomal activity against Trypanosoma brucei gambiense STIB930 after 70 hrs by Alamar Blue assay; assay type: functional, organism-based; conditions: STIB930, 70 h
Procedure, shortened: (§1)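 T. b. gambiense strains were grown in HMI-9 with 15% heat-inactivated FBS and 5% human serum. 10000 trypanosomes per well were seeded into serial drug dilutions and held 70 h at 37 °C in humidified 5% CO2. Resazurin was then added for a further 4–6 h, and fluorescence was read (ex 536/em 588 nm). IC50 was taken by linear regression from sigmoidal dose-inhibition curves.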

HepG2 = assay: Cytotoxicity against human HepG2 cells after 72 hrs by Cell Titre Glo assay; assay type: cell-based; conditions: HepG2, 72 h
Procedure, shortened: (§2)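 Human cells grown to 80% confluence were plated in 384-well format and received compound dilutions by pin tool. After 72 h at 37 °C in 5% CO2, viability was measured by CellTiter-Glo luminescence.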

[3] = Half life in mouse liver microsomes; assay type: ADME, Microsome
Procedure, shortened: (§3)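 Liver microsomes (human: pooled from 200 mixed-gender donors; mouse: female […]) were diluted in 0.1 M potassium phosphate, pH 7.4, with EDTA, then spiked from a 2 mM DMSO/acetonitrile compound stock. Reactions were started with cofactor solutions A+B and kept at 37 °C with shaking. Samples at 0, 0.5, 1, 2 and 4 h were quenched with cold methanol containing 10 μM warfarin and analysed by UPLC-MS (SIR). k = −2.303 × slope of log peak-area ratio versus time; t1/2 = 0.693/k.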

[4] = Half life in human liver microsomes; assay type: ADME, Microsome; procedure, shortened: as §3
[5] = Permeability of the compound at pH 7.4 by PAMPA; assay type: ADME; conditions: for Papp: PAMPA, read-out: permeability
Procedure, shortened: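 Compound (10 mM DMSO stock) was diluted in system solution buffer pH 7.4 and placed in the donor chamber of a PAMPA sandwich whose membrane was coated with GIT lipid. Acceptor buffer filled the acceptor chamber, and the assembly was stirred for 30 min. Donor and acceptor UV spectra (250–500 nm) were compared with a reference to give the permeability coefficient. Run in triplicate.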

HEK293 = assay: Cytotoxicity against HEK293 cells after 72 hrs by Cell Titre Glo assay; assay type: cell-based; conditions: Homo sapiens, HEK293, 72 h; procedure, shortened: as §2
[6] = tested on: Trypanosoma brucei brucei; assay: Antitrypanosomal activity against Trypanosoma brucei brucei 221 after 48 hrs by Cell Titre Glo assay; assay type: functional, organism-based; conditions: Trypanosoma brucei, 221, 48 h
Procedure, shortened: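 Bloodstream-form parasites grown in HMI-9 with 10% heat-inactivated FBS, 10% Serum Plus and penicillin/streptomycin at 37 °C, 5% CO₂, to 1 × 10⁶ cells/mL. Diluted to 1 × 10⁴ cells/mL, then dosed with a DMSO dilution series by pin transfer. Incubated 48 h at 37 °C, 5% CO₂. Viability read by CellTiter-Glo luminescence. EC₅₀ from a variable-slope sigmoidal fit. Mean of six replicates, errors as 95% CI.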

[7] = Kinetic solubility of the compound in PBS buffer at pH 7.4 after 18 hrs by UV spectrophotometric analysis; assay type: physicochemical; conditions: for Kinetic_solubility: buffer, pH 7.4, 18 h, BLD = below limit of detection; for solubility kinetic at 18 h: PBS buffer, pH 7.4, read-out: Kinetic_solubility
Procedure, shortened: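 Compound from a 10 mM stock was added to PBS pH 7.4 and left 18 h at room temperature. The suspension was filtered, and the filtrate was mixed 1:1 with 1-propanol. Solubility was derived from UV spectrum AUC (250–500 nm) relative to a 1-propanol/PBS reference. Run in triplicate.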

Raji = assay: Cytotoxicity against human Raji cells after 72 hrs by Cell Titre Glo assay; assay type: cell-based; procedure, shortened: as §2
[8] = tested on: Trypanosoma brucei rhodesiense; assay: Antitrypanosomal activity against bloodstream forms of wild type Trypanosoma brucei rhodesiense STIB900 after 70 hrs by Alamar Blue assay; assay type: functional, organism-based; conditions: STIB900, 70 h
Procedure, shortened: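 T. b. rhodesiense STIB 900 was cultured in MEM with Earle's salts and Baltz supplements (0.2 mM 2-mercaptoethanol, 1 mM Na-pyruvate, 0.5 mM hypoxanthine, 15% heat-inactivated horse serum). 2000 bloodstream forms per well were exposed to serial drug dilutions for 70 h at 37 °C in humidified 5% CO2. Resazurin followed for 2–4 h, read by fluorescence (ex 536/em 588 nm). IC50 came from sigmoidal curves by linear regression.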

BJ = assay: Cytotoxicity against human BJ cells after 72 hrs by Cell Titre Glo assay; assay type: cell-based; procedure, shortened: as §2
[9] = Permeability of the compound at pH 3.0 by PAMPA; assay type: ADME; conditions: read-out: permeability
[10] = Kinetic solubility of the compound in PBS buffer at pH 3.0 after 18 hrs by UV spectrophotometric analysis; assay type: physicochemical; conditions: read-out: Kinetic_solubility
[11] = tested on: Trypanosoma brucei gambiense; assay: Antitrypanosomal activity against Trypanosoma brucei gambiense KO48 after 70 hrs by Alamar Blue assay; assay type: functional, organism-based; conditions: KO48, 70 h; procedure, shortened: as §1
[12] = tested on: Trypanosoma brucei gambiense; assay: Antitrypanosomal activity against Trypanosoma brucei gambiense DAL 898R after 70 hrs by Alamar Blue assay; assay type: functional, organism-based; procedure, shortened: as §1

SMILES | pEC50 [1] | pEC50 [2] | pEC50 (HepG2) | Papp [5] [×10⁻⁶ cm/s] | pEC50 (HEK293) | pEC50 [6] | pEC50 (Raji) | pEC50 [8] | pEC50 (BJ) | further results
O=C(Nc1nc2ccccc2s1)c1cc([N+](=O)[O-])ccc1Cl | 5.80 |  |  |  |  |  |  |  |  | 
O=C(Nc1ccc(F)c(Cl)c1)c1cc([N+](=O)[O-])ccc1Cl | 6.02 |  |  |  |  |  |  |  |  | 
Cc1ccc(-c2nc3ccccc3s2)cc1NC(=O)c1cc([N+](=O)[O-])ccc1Cl |  | 7.44 | < 4.85 | 41 | < 4.85 | 8.22 | < 4.85 | 7.89 | < 4.85 | half-life [3]: > 4 h; half-life [4]: > 4 h; Kinetic_solubility [7]: BLD
COc1ccc(-c2nc3ccccc3s2)cc1NC(=O)c1cc([N+](=O)[O-])ccc1Cl |  | 7.20 | < 4.60 |  | < 4.60 | 6.92 | < 4.60 | 7.14 | < 4.60 | half-life [3]: > 4 h; half-life [4]: 3.7 h; permeability ([5]; pampa, BLD = below limit of detection): BLD; Kinetic_solubility [7]: BLD
O=C(Nc1cc(-c2nc3ccccc3s2)ccc1F)c1cc([N+](=O)[O-])ccc1Cl |  | 6.70 | < 4.60 | 191 | < 4.60 | 6.80 | < 4.60 | 6.64 | < 4.60 | Kinetic_solubility [7]: BLD
O=C(Nc1ccc(F)c(-c2nc3ccccc3s2)c1)c1cc([N+](=O)[O-])ccc1Cl |  | 7.20 | < 4.60 | 17 | < 4.60 | 6.60 | < 4.60 | 7.16 | < 4.60 | solubility kinetic at 18 h [7]: 0.49 µM (≈ 0.21 µg/mL)
O=C(Nc1ccc(F)c(-c2nc3ccccc3s2)c1)c1cc([N+](=O)[O-])c(N2CCNCC2)cc1Cl |  | 6.77 | < 4.60 |  | < 4.60 | 7.24 | < 4.60 | 6.85 | < 4.60 | half-life [3]: > 4 h; half-life [4]: > 4 h
COc1ccc(-c2nc3ccccc3s2)cc1NC(=O)c1cc([N+](=O)[O-])c(N2CCN(C)CC2)cc1Cl |  | 7.14 | < 4.60 | 676 | < 4.60 | 6.85 | < 4.60 | 6.77 | < 4.60 | solubility kinetic at 18 h [7]: 0.5 µM (≈ 0.269 µg/mL)
O=C(Nc1cccc(-c2nc3ccccc3s2)c1)c1cc([N+](=O)[O-])c(N2CCNCC2)cc1Cl |  |  | 5.28 | 276 | 4.90 | 6.72 | < 4.60 |  | < 4.60 | Papp [9]: < 1 ×10⁻⁶ cm/s; solubility kinetic at 18 h [10]: 0.98 µM (≈ 0.484 µg/mL); solubility kinetic at 18 h [7]: 0.72 µM (≈ 0.356 µg/mL)
O=C(Nc1cccc(-c2nc3ccccc3s2)c1)c1cc([N+](=O)[O-])c(N2CCOCC2)cc1Cl |  |  | < 4.60 | 18 | < 4.60 | 6.66 | < 4.60 |  | < 4.60 | Papp [9]: 106 ×10⁻⁶ cm/s; solubility kinetic at 18 h [10]: 0.07 µM (≈ 0.0346 µg/mL); solubility kinetic at 18 h [7]: 0.37 µM (≈ 0.183 µg/mL)
O=C(Nc1ccc([N+](=O)[O-])cc1)c1cc([N+](=O)[O-])ccc1Cl | 5.74 |  |  |  |  |  |  |  |  | 
O=C(Nc1ccc2oc(-c3ccc(F)cc3)nc2c1)c1cc([N+](=O)[O-])ccc1Cl | 6.19 | 6.38 |  |  |  | 5.22 |  | 5.42 |  | pEC50 [11]: 5.59; pEC50 [12]: 5.36
O=C(Nc1ccc2oc(-c3ccccc3Cl)nc2c1)c1cc([N+](=O)[O-])ccc1Cl | 5.55 |  |  |  |  |  |  |  |  | 
O=C(Nc1ccc2oc(-c3ccccc3Br)nc2c1)c1cc([N+](=O)[O-])ccc1Cl | 5.38 |  |  |  |  |  |  |  |  | 
O=C(Nc1ccc2oc(-c3ccccc3F)nc2c1)c1cc([N+](=O)[O-])ccc1Cl | 5.31 |  |  |  |  |  |  |  |  | 
O=C(Nc1ccc2oc(-c3ccccc3)nc2c1)c1cc([N+](=O)[O-])ccc1Cl | 5.21 |  |  |  |  |  |  |  |  | 
O=C(Nc1nc(-c2ccc(F)cc2)cs1)c1cc([N+](=O)[O-])ccc1Cl | 6.43 |  |  |  |  |  |  |  |  | 
O=C(Nc1nc(-c2ccc(F)cc2F)cs1)c1cc([N+](=O)[O-])ccc1Cl | 6.40 |  |  |  |  |  |  |  |  | 
Cc1sc(NC(=O)c2cc([N+](=O)[O-])ccc2Cl)nc1-c1ccccc1 | 6.27 |  |  |  |  |  |  |  |  | 
